# ChEMBL document CHEMBL2176939, “Rapid discovery of highly potent and selective inhibitors of histone deacetylase 8 using click chemistry to generate candidate libraries” (J Med Chem, 2012)
# pIC50: −log10 of the molar value. Calls of active or inactive are those of the source. The rule behind the calls is not given here.
# Key:
# [1] = target: Histone deacetylase (Homo sapiens) (UniProt Q13547+O15379+Q9UBN7+Q92769+Q9UQL6+Q8WUI4+Q9BY41+Q96DB2+P56524+Q9UKV0+Q969S8); assay: Inhibition of HDAC in human HeLa cells nuclear extracts at 3 uM by fluorometric assay; assay type: cell-free
# Outline: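 Total HDAC activity of HeLa nuclear extract was measured with a commercial fluorometric deacetylase kit, following the supplier's protocol. Compounds were screened at 3 μM, including crude click-reaction triazoles diluted without purification. Fluorescence was read at ex 360 / em 460 nm, and % inhibition was calculated relative to uninhibited control wells.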
# [2] = target: T1, Protein deacetylase HDAC6 (Homo sapiens, UniProt Q9UBN7); assay: Inhibition of HDAC6 by fluorometric assay
# T1 sequence (Q9UBN7 whole entry): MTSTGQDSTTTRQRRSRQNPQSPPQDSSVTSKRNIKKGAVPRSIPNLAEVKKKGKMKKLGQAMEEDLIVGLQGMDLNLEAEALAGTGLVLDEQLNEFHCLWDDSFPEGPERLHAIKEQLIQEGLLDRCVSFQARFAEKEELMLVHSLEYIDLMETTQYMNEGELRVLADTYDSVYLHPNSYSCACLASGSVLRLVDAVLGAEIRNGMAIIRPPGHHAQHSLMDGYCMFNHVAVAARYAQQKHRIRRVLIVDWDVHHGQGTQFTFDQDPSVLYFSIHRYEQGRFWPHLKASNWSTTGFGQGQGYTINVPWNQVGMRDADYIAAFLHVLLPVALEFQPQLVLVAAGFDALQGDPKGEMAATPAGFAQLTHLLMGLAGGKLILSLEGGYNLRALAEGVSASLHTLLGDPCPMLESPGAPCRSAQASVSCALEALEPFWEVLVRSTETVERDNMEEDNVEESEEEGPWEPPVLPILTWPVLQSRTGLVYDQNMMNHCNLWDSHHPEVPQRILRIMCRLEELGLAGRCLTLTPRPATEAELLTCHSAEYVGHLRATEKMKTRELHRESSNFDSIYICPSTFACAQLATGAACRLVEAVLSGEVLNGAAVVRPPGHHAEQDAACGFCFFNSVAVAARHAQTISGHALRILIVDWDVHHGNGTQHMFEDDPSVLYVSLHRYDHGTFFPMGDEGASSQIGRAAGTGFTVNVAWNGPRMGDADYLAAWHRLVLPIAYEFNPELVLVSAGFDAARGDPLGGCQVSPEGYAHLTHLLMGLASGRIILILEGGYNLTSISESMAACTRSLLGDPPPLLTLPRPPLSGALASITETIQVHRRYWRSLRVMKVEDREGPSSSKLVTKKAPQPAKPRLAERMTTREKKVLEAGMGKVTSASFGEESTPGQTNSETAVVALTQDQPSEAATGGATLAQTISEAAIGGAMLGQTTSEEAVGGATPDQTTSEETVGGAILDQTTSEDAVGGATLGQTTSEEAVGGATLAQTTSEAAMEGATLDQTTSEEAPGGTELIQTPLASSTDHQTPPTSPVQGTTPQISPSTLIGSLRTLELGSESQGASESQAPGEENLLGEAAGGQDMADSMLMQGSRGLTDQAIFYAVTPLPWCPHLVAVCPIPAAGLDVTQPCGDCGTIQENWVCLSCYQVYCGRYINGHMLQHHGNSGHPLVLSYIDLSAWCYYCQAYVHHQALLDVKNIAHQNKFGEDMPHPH
# Histone deacetylase 4 = Histone deacetylase 4 (Homo sapiens, UniProt P56524); assay: Inhibition of HDAC4 by fluorometric assay
# Sequence of Histone deacetylase 4 (P56524 whole entry): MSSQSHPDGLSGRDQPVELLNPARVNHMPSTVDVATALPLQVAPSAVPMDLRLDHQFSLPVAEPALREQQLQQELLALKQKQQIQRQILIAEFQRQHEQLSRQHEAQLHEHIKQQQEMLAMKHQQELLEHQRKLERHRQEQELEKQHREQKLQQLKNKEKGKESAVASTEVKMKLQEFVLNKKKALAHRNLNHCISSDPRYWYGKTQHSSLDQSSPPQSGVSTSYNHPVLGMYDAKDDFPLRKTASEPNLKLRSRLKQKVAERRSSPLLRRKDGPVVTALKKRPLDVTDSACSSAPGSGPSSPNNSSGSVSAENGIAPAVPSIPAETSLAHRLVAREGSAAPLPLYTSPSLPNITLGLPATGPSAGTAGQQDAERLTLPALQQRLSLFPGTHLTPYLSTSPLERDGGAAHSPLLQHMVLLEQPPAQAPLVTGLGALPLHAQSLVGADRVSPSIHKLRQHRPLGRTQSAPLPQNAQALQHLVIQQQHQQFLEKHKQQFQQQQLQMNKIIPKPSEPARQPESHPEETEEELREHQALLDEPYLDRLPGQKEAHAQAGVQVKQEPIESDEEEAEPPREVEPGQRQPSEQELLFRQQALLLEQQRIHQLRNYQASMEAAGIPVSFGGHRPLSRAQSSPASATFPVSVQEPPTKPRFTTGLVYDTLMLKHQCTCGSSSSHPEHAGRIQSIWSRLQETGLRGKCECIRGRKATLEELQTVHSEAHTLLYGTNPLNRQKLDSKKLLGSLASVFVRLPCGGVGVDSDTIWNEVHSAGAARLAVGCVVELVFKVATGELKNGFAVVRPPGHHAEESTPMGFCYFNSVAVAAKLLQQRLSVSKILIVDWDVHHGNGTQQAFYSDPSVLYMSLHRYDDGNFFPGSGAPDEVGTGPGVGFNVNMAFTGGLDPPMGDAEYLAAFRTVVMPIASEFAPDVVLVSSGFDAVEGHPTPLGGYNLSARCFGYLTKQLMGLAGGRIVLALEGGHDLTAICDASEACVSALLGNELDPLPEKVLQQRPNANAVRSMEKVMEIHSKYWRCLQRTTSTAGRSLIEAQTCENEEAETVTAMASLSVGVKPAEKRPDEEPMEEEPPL
# Histone deacetylase 8 = target: T2, Histone deacetylase 8 (Homo sapiens, UniProt Q9BY41); assay: Inhibition of HDAC8 by fluorometric assay
# T2 sequence (Q9BY41 whole entry): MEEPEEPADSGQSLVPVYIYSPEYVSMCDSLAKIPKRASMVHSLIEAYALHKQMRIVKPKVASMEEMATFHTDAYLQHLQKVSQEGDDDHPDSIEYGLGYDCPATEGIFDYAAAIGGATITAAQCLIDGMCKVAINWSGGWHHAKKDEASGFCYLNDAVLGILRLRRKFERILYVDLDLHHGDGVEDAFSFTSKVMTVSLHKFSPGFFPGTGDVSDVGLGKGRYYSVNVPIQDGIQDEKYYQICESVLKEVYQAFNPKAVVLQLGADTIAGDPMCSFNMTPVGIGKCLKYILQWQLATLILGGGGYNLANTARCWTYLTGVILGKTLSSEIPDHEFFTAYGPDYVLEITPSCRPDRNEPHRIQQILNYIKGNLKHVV
# Histone deacetylase 2 = Histone deacetylase 2 (Homo sapiens, UniProt Q92769); assay: Inhibition of HDAC2 by fluorometric assay
# Sequence of Histone deacetylase 2 (Q92769 whole entry): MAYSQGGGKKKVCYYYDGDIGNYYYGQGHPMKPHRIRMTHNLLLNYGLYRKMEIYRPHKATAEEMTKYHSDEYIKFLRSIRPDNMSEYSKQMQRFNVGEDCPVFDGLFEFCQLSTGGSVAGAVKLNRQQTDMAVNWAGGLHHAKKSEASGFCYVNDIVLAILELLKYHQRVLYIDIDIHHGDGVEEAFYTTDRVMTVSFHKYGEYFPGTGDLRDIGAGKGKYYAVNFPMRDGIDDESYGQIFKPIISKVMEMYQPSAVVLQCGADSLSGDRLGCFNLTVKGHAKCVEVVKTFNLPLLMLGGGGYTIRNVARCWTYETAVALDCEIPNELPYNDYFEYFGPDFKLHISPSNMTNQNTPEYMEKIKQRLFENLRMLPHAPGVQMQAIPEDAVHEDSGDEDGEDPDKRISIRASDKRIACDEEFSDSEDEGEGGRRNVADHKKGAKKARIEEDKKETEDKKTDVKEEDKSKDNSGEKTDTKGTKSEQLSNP
# Histone deacetylase 1 = Histone deacetylase 1 (Homo sapiens, UniProt Q13547); assay: Inhibition of HDAC1 by fluorometric assay
# Sequence of Histone deacetylase 1 (Q13547 whole entry): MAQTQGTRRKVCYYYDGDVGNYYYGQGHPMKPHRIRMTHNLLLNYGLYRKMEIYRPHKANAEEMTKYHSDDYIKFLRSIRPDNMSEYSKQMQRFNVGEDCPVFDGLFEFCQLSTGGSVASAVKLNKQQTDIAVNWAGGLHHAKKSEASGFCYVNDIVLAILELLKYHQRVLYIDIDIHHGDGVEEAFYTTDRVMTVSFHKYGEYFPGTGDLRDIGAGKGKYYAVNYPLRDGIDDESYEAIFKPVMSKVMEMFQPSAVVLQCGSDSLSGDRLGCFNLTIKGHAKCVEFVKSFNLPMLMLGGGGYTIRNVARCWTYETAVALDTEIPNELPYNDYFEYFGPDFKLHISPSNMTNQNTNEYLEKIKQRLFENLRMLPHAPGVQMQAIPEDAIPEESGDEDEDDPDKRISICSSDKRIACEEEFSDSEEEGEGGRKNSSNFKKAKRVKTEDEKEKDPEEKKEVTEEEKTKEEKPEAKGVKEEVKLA
# Histone deacetylase = assay: Inhibition of HDAC in human HeLa cells nuclear extracts by fluorometric assay; assay type: cell-based
# [3] = Growth inhibition of human PBMC PB-N cells incubated for 72 hrs by MTS assay; assay type: cell-based
# Outline: (§1)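 Cells plated at 2 × 10⁵ cells/well in culture medium and exposed to inhibitor for 72 h at 37 °C under 5% CO₂. MTS was then added for 2 h, with absorbance read at 490 nm against a 650 nm reference. Wells were also read at compound addition (T₀). % growth = 100[(T − T₀)/(C − T₀)], or […]. GI₅₀ is where % growth = 50.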
# [4] = Growth inhibition of human LAN1 cells incubated for 72 hrs by MTS assay; assay type: functional; settings: LAN1, 72 h; outline: as §1
# [5] = Growth inhibition of human PBMC PB-O cells incubated for 72 hrs by MTS assay; assay type: cell-based; outline: as §1
# NB1 = assay: Growth inhibition of human NB-1 cells incubated for 72 hrs by MTS assay; assay type: functional; settings: NB1, 72 h; outline: as §1
# MT4 = assay: Growth inhibition of human MT4 cells incubated for 72 hrs by MTS assay; assay type: functional; settings: MT4, 72 h; outline: as §1
# MT2 = assay: Growth inhibition of human MT2 cells incubated for 72 hrs by MTS assay; assay type: functional; settings: MT2, 72 h; outline: as §1
# Jurkat = assay: Growth inhibition of human Jurkat cells incubated for 72 hrs by MTS assay; assay type: functional; outline: as §1
# HH = assay: Growth inhibition of human HH cells incubated for 72 hrs by MTS assay; assay type: functional; outline: as §1
inhibition [1],pIC50 [2],pIC50 (Histone deacetylase 4),pIC50 (Histone deacetylase 8),pIC50 (Histone deacetylase 2),pIC50 (Histone deacetylase 1),IC50 (Histone deacetylase),GI50 (Jurkat),SMILES,GI50 at 72 h [3],GI50 [4],GI50 at 72 h [5],GI50 (NB1),GI50 (MT4),GI50 (MT2),GI50 (HH)
inactive,5.96,< 4.00,7.00,< 4.00,< 4.00,44 µM,,O=C(NO)c1cccc(-c2cn(CCc3ccsc3)nn2)c1,,,,,,,
,,,,,,,11 µM,COc1ccc(Cn2ccc3ccc(C(=O)NO)cc32)cc1,> 100 µM,3.9 µM,97 µM,14 µM,25 µM,15 µM,> 100 µM
inactive,5.10,4.52,6.46,4.19,4.39,37 µM,,O=C(NO)c1cccc(-c2cn(Cc3ccccc3)nn2)c1,,,,,,,
inactive,5.49,< 4.00,6.74,4.12,< 4.00,23 µM,11 µM,O=C(NO)c1cccc(-c2cn(CCc3ccccc3)nn2)c1,> 100 µM,27 µM,> 100 µM,39 µM,30 µM,19 µM,79 µM
inactive,,,,,,,7.6 µM,O=C(NO)c1cccc(-c2cn(CSc3ccccc3)nn2)c1,> 100 µM,6.4 µM,> 100 µM,12 µM,15 µM,11 µM,23 µM
